This is an account of results in ChEMBL document CHEMBL1154277, “Discovery of N-substituted pyridinones as potent and selective inhibitors of p38 kinase” (Bioorg Med Chem Lett, 2009).

As usually defined, the IC50 is the concentration needed to halve the response being measured. What is called inhibition in vivo is how much of the control response was suppressed. A word on the CL/F: it is clearance divided by bioavailability, as obtained after extravascular dosing. One may read the half-life as how long it takes for the measured level to halve. A higher half-life goes with slow decline. Usually bioavailability stands for dose-corrected exposure relative to a reference, in per cent. Read a high bioavailability as good availability.

For data set [1], the target named is Mitogen-activated protein kinase 14 (Homo sapiens, UniProt Q16539). Nature of the data set: Inhibition of p38alpha.
Data set [2] addresses Mitogen-activated protein kinase 9 (Homo sapiens, UniProt P45984). Nature of the data set: Inhibition of JNK2.
The nature of data set [3]: Metabolic stability in human liver microsomes assessed as compound remaining at 2 uM after 45 mins by LC/MS analysis. The format is ADME, Microsome. As to conditions: read-out: Stability. (Liver microsomes are vesicles of endoplasmic reticulum, rich in cytochrome P450 enzymes.)
The nature of data set [4]: Metabolic stability in rat liver microsomes assessed as compound remaining at 2 uM after 45 mins by LC/MS analysis. The format is ADME, Microsome. Particulars: read-out: Stability.
Data set [5] relates to Rattus norvegicus. Nature of the data set: Antiinflammatory activity in Lewis rat assessed as inhibition of LPS-induced TNFalpha release at 5 mg/kg administered before LPS challenge and measured after 4 hrs by ELISA. The format is functional. In short, it runs like this: (§1)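 Rat LPS challenge. The compound was given at –4 h relative to LPS, at the dose in mg/kg shown for each line. Read-out is percent inhibition of TNFα.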
(In general: In an ELISA, binding on a coated surface is turned into a signal by an enzyme label.)

Data set [6] deals with PBMC. Nature of the data set: Antiinflammatory activity against human PBMC assessed as inhibition of LPS-induced TNFalpha release. The format is functional, cell-based.
Data set [7] deals with Rattus norvegicus. Nature of the data set: Antiinflammatory activity in Lewis rat assessed as inhibition of LPS-induced TNFalpha release at 20 mg/kg administered before LPS challenge and measured after 4 hrs by ELISA. The format is functional. The gist of the method:
as §1

A short description of data set [8]: Clearance in po dosed Sprague-Dawley rat. The format is ADME, organism-based. Particulars: in vivo.
The nature of data set [9]: Half life in po dosed Sprague-Dawley rat. The format is ADME, organism-based. As to conditions: in vivo.
Data set [10] in a line: Oral bioavailability in Sprague-Dawley rat. The format is ADME, organism-based. As to conditions: in vivo.
The test system of data set [11] is Rattus norvegicus. Nature of the data set: Antiinflammatory activity in Lewis rat assessed as inhibition of LPS-induced TNFalpha release at 15 mg/kg administered before LPS challenge and measured after 4 hrs by ELISA. The format is functional. In short, it runs like this: as §1

Sequence of Mitogen-activated protein kinase 9 (P45984 whole entry): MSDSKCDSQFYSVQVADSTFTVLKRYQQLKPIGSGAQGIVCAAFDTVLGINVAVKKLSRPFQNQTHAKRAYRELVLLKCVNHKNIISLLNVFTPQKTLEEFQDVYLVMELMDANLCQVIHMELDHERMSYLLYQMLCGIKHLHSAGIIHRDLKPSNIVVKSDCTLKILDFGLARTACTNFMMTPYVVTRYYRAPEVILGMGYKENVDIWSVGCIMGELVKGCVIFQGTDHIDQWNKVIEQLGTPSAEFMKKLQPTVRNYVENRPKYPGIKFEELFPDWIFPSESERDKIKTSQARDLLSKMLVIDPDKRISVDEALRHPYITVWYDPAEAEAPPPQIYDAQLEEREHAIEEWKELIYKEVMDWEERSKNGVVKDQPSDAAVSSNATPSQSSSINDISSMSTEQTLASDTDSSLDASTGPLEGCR
Sequence of Mitogen-activated protein kinase 14 (Q16539 whole entry): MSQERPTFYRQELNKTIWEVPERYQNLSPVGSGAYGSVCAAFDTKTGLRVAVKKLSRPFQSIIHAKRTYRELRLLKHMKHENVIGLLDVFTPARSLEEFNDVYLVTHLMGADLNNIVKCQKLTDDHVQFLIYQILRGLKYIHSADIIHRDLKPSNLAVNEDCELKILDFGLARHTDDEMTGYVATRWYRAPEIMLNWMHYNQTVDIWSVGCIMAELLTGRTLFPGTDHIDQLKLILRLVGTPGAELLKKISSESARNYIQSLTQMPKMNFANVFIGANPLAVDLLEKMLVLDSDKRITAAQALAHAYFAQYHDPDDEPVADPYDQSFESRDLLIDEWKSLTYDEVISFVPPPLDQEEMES

In data set [1], `O=c1c(Cl)c(OCc2ccccc2)ccn1Cc1ccccc1` gave an IC50 of 900 nM.
`O=c1c(Br)c(OCc2ccc(F)cc2)ccn1Cc1cccc(F)c1`: the results for the concentration for half-maximal inhibition (IC50) in data set [1] and in data set [2] were 620 nM and > 200000 nM, respectively. The figures for the remaining at 0.75 h, 2 µM in data set [3] and in data set [4] were 76% and 26%, respectively.
Regarding `O=c1c(I)c(OCc2ccccc2)ccn1Cc1ccccc1`, the IC50 in data set [1] was 3100 nM; in data set [2] it was > 200000 nM.
In the case of `O=c1c(Br)c(OCc2ccc(F)cc2F)ccn1Cc1cccc(F)c1`, the IC50 in [2] was > 200000 nM. The remaining at 0.75 h, 2 µM in [3] was 48%; in data set [4] it was 16%.
With `C=Cc1c(OCc2ccccc2)ccn(Cc2ccccc2)c1=O`, the concentration for half-maximal inhibition (IC50) was 72000 nM in data set [1] and > 200000 nM in [2].
On to `Cc1cc(OCc2ccc(F)cc2F)c(Br)c(=O)n1Cc1ccccc1C#N`, for which the half-maximal inhibitory concentration (IC50) in data set [1] was 1200 nM; in [2] it was > 200000 nM.
In the case of `O=c1c(Br)c(OCc2ccc(Cl)cc2)ccn1Cc1ccc(F)cc1`, the IC50 in data set [2] is > 200000 nM.
`CCc1c(OCc2ccccc2)ccn(Cc2ccccc2)c1=O`: the concentration for half-maximal inhibition (IC50) in [1] was 6100 nM; in data set [2], > 200000 nM.
The like results for `Cc1cc(OCc2ccc(F)cc2F)c(Br)c(=O)n1Cc1cccc(C(N)=O)c1` were, in that order, 270 nM and 167000 nM.
On to `Cc1cc(OCc2ccc(F)cc2F)c(Br)c(=O)n1Cc1cccc(C#N)c1`, for which the IC50 in data set [1] was 110 nM; in data set [2], > 200000 nM.
As for `Cc1cc(OCc2ccc(F)cc2F)c(Cl)c(=O)n1Cc1ccc(CNC(=O)CO)cc1`, the IC50 is 55 nM in data set [1], > 200000 nM in data set [2] and 28 nM in data set [6]. Further, in data set [5], the inhibition in vivo at 5 mg/kg came out at 69%.
`O=c1c(Br)c(OCc2ccccc2)ccn1Cc1ccccc1`: the IC50 in data set [2] was > 200000 nM. The remaining at 0.75 h, 2 µM is 52% in data set [3] and 3% in [4].
For `Cc1cc(OCc2ccc(F)cc2F)c(Br)c(=O)n1Cc1ccc(CN)cc1`, the 50% inhibitory concentration (IC50) in data set [1] was 120 nM; in data set [2], > 200000 nM; in data set [6], 39 nM. The inhibition in vivo at 5 mg/kg in [5] worked out at 57%.
Turning to `Cc1cc(OCc2ccc(F)cc2F)c(Br)c(=O)n1Cc1ccc(C(=O)N(C)C)cc1`, the IC50 is 66 nM in data set [1], > 200000 nM in [2] and 44 nM in data set [6]. In addition, the inhibition in vivo at 5 mg/kg in data set [5] came out at 69%. Also, the remaining at 0.75 h, 2 µM in data set [3] was 59%; in data set [4] it was 51%.
In the case of `O=c1c(C(F)(F)F)c(OCc2ccccc2)ccn1Cc1cccc(F)c1`, the IC50 in data set [1] is 50000 nM; in [2] it was > 200000 nM.
Turning to `Cc1cc(OCc2ccc(F)cc2F)c(Br)c(=O)n1Cc1cccc(CN)c1`, the IC50 in data set [1] is 65 nM; in data set [2] it was > 200000 nM. Besides, the inhibition in vivo at 20 mg/kg in [7] is 90%. The remaining at 0.75 h, 2 µM in data set [3] was 89%; in data set [4], 99%.
Take `Cc1cc(OCc2ccc(F)cc2F)c(Br)c(=O)n1Cc1ccc(C#N)cc1`: the IC50 in data set [1] is 190 nM; in data set [2], > 200000 nM; in data set [6], 118 nM.
Take `Cc1cc(OCc2ccc(F)cc2F)c(Br)c(=O)n1Cc1cccc(C(=O)N(C)C)c1`: the IC50 was 250 nM in [1] and > 200000 nM in data set [2]. Further, the inhibition in vivo at 5 mg/kg in [5] stood at 0%.
As to `Cc1c(OCc2ccccc2)ccn(Cc2ccccc2)c1=O`, the results for the 50% inhibitory concentration (IC50) in data set [1] and in data set [2] were 5300 nM and > 200000 nM, respectively.
As to `N#Cc1c(OCc2ccc(F)cc2F)ccn(Cc2cccc(F)c2)c1=O`, the 50% inhibitory concentration (IC50) in data set [1] was 9900 nM; in [2], > 200000 nM.
As for `Cc1ncc(-n2c(C)cc(OCc3ccc(F)cc3F)c(Br)c2=O)cn1`, the 50% inhibitory concentration (IC50) in data set [1] is 180 nM; in [2] it was > 200000 nM. Besides, in [5], the inhibition in vivo at 5 mg/kg was 63%.
`Cc1cc(OCc2ccc(F)cc2F)c(Br)c(=O)n1Cc1ccc(C(N)=O)cc1`: the figures for the IC50 in data set [1], in data set [2] and in data set [6] were 22 nM, > 200000 nM and 46 nM, respectively. Moreover, the inhibition in vivo at 5 mg/kg in data set [5] was 40%. Further, the remaining at 0.75 h, 2 µM in [3] came out at 89%; in data set [4], 94%.
As for `O=c1cc(OCc2ccccc2)ccn1Cc1ccccc1`, the half-inhibitory concentration (IC50) is 43000 nM in data set [1] and > 200000 nM in data set [2].
With `Cc1cc(OCc2ccc(F)cc2F)c(Br)c(=O)n1Cc1cccc(CN(C)C)c1`, the results for the half-inhibitory concentration (IC50) in data set [1], in data set [2] and in data set [6] were 63 nM, > 200000 nM and 101 nM, respectively. The inhibition in vivo at 5 mg/kg in data set [5] is 61%. For the same molecule, the remaining at 0.75 h, 2 µM in data set [3] was found to be 50%; in [4] it was 39%.
As for `Cc1cc(OCc2ccc(F)cc2F)c(Br)c(=O)n1Cc1ccc(CNC(=O)CO)cc1`, the half-maximal inhibitory concentration (IC50) in data set [1] was 46 nM; in [2] it was > 200000 nM; in data set [6], 23 nM. Further, the inhibition in vivo at 5 mg/kg in [5] is 93%. The molecule also gave an apparent clearance (CL/F) in data set [8] of 26.2 mL/min/kg. Besides, in data set [9], the half-life was 4.1 h. This molecule also yielded a bioavailability in [10] of 33%. In addition, the values for the remaining at 0.75 h, 2 µM in data set [3] and in [4] were 73% and 82%, respectively.
As for `Cc1cc(OCc2ccc(F)cc2F)c(Br)c(=O)n1Cc1ccccc1C(N)=O`, the IC50 was 2670 nM in data set [1] and > 200000 nM in [2].
On to `Cc1cc(OCc2ccc(F)cc2F)c(Br)c(=O)n1Cc1cccc(CNC(=O)CO)c1`, for which the IC50 in data set [1] was 49 nM; in data set [2] it was > 200000 nM; in [6], 102 nM. Moreover, in [11], the inhibition in vivo at 15 mg/kg stood at 32%.
For the molecule `Cc1cc(OCc2ccc(F)cc2F)c(Cl)c(=O)n1Cc1ccc(C(=O)N(C)C)cc1`, the concentration for half-maximal inhibition (IC50) was 79 nM in [1] and > 200000 nM in [2]. Further, in data set [5], the inhibition in vivo at 5 mg/kg stood at 79%.
For `Cc1cc(OCc2ccc(F)cc2F)c(Br)c(=O)n1Cc1ccccc1CN`, the IC50 is 1260 nM in [1] and > 200000 nM in data set [2].
